System: MS2 coat protein
Assay: apparent Kd, MS2 coat protein; higher = weaker binding; RNA-MaP array; FMN 200 µM where present
Method in brief: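 Green signal was scaled to red-channel RNA signal and control-cluster median Fmax, and the apparent Kd was taken as the median of filtered per-cluster binding-curve fits. The binding series used SNAP-549-labelled MS2 coat protein from 0.7 or 1.5 nM, doubling to 3 µM, on designs transcribed by stalled E. coli RNA polymerase on Illumina sequencing-chip clusters. Each series ran without and then with constant ligand in 100 mM Tris-HCl pH 7.5, 80 mM KCl, 4 mM MgCl2, BSA, DTT, yeast tRNA and Tween-20.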

[1] = designed as: OFF switch for flavin mononucleotide, no ligand
[2] = ligand present: flavin mononucleotide, designed as: OFF switch for flavin mononucleotide
[3] = designed as: ON switch for flavin mononucleotide, no ligand
[4] = ligand present: flavin mononucleotide, designed as: ON switch for flavin mononucleotide

Sequence	apparent Kd [1]	apparent Kd [2]	apparent Kd [3]	apparent Kd [4]
GCGGCUAAUGCAGGAUAUCGGCACGUGUAGUGCCGAGAAGGGCACAUGAGGAUCACCCAUGUGAUCAAUCAAUGUUAAUGCCGC	8.86 nM	44.2 nM		
AGCAUGUUUGGGUAACCUGGCACAUGAGGAUCACCCAUGUGACAGGAUAUCGACGUAGAUGGCGACGAGAAGGGUCCGAUGGGU	5.78 nM	7.01 nM		
AUCAUGUAAGGAUAUCUUACAUGUGACUUCGGUCACUGUCAAGAGAAGGUACAUGAGGAUCACCCAUGUAUGAC	14.7 nM	19 nM		
GCCUCACAUGAGGAUCACCCAUGUCAGGAUAUAGGAGACGGUAGCUUUGCUGCCUUCGCUAGAAGGGACUGGCU	33.5 nM	55.4 nM		
CCAUCUUGUCGAGGAUAUAUUAACAUGACAUGAGACACAUGAGGAUCACCCAUGUAUGUUGUUGUAUAGAAGGCGACUACAUGA			50.4 nM	51.2 nM
GUGGCUGUUAGGCUUGCGUCGGCGACAGAAGGCCAACAUGAGGAUCACCCAUGUACAAAGACCAUGGAGGAUAUGUUGCCAAUG			58.2 nM	7.54 nM
AACACAACAUGAAACAUGAGGAUCACCCAUGUUGUUUGUAAUCAGGAUAUGAUCUCAAGAAUGAAUUAGAAGGGAUAGGGAGGG			35.8 nM	47.1 nM
AUAAUUUUAUUUUUCCCAAGAAUCAGAAGGCGUUACAUGAGGAUCACCCAUGUUUUGUAUAGUAACGAGGAUAUGAUAUGGUUA	15.2 nM	14.7 nM		
GGCCCGUCUGUUAGGAUAUUGUCGAACUUUAGCGGCGAGAAGGAACAUGAGGAUCACCCAUGUCCCAACUGGGA	25.5 nM	196 nM		
GGGAGGGAUACAGGAUAUAUGACAUGAGGAUACAUGAGACAUACAAACAUGAGGAUCACCCAUGUAUAGAAGGGUAAGGGAGGG	173 nM	240 nM		
UGUUGUUCAGGAUAUGGUGUGUUAUACAUGAGGAUCACCCAUGUGGGUCCUGGUUUGGCCUCAGAAGGGAAUGUUG	750 nM	537 nM		
AUCCGGCGUGUAGGAUAUGGAAAAGAAAAGGAUCCAGAAGGACAUGAGGAUCACCCAUGUACAUGUAAACAGUCAUCACCGGAA	36.2 nM	58.9 nM		
GUAAGCUCGUGAGGAUAUACAACACUGCUUCGGCAGUGUAUUAAGAUCACAUGAGGAUCACCCAUGUAGAAGGCACGAGCUGAU	13.8 nM	245 nM		
GUAGUCAGUAAUGAAAGCCCGGGCGCAGAAGGCCAGACACAUGAGGAUCACCCAUGUAUCCCUAUGGAGGAUAUGUGUCACGUG			113 nM	30.5 nM
UCGGCGCGAGGAUAUGCGGUUUGUGCUUUGGGCCCUGGCGUACAUGAGGAUCACCCAUGUAGAAGGCGUGUUGC	21.3 nM	21.3 nM		
AUUGUUGUUGUGAGGAUAUCGUUGAUUUUUUGAAACGAGAAGGCACAUGAGGAUCACCCAUGUUAGUUGUUGGU	96.4 nM	311 nM		
CACAUGUGAGGAUAUGUAAUAAAGGCGACGCGGGUCGCCCGACAGAAGGCACAUGAGGAUCACCCAUGUGAUGA	37 nM	98 nM		
GAUGAUCGGUGAGGAUAUUUUAUAACGUUUUUGAAAGAAGGCACUGACAUGAGGAUCACCCAUGUGAGUCCUCAUCUUGAAAUA	18 nM	35.6 nM		
GUAUGGAGUACAGGAUAUGUAAGUUUUAAGUGUAUUGGUUAUUACUUAACAACAGAAGGGUAUUACAUGAGGAUCACCCAUGUA			13.4 nM	11 nM
GUAUCCGCUGAGGAUAUAAACUCCCUUGAGGGUUUAGAAGGCAGCACAUGAGGAUCACCCAUGUGGUAAGUUUG	17.1 nM	29.2 nM		
GGCAAAUGAGCAGGAUAUACAGUACAUGCCUAAUGGACUCACGCACAUGAGGAUCACCCAUGUACGUAGAAGGGCUCCGAGGAG	15.2 nM	19.1 nM		
AGCAGCUCGUCAGGAUAUACGUCACUGCGUCAGCAGUGUGGUAAGAUCACAUGAGGAUCACCCAUGUAGAAGGGACGAGCUGAU	13.7 nM	273 nM		
UUUUUUUUAGUAAGGAUAUGAUGCAGGAAACUGCGUCAGAAGGUACAUGAGGAUCACCCAUGUUAAUUUUGUUU	18.8 nM	20.4 nM		
CACAAUCUAUCUGAGGAUAUCAUGAAAAAAACAUGAGGAUCACCCAUGUGCAGGAAAACUGCAUAUGAGAAGGCAGAUAGAUUGC			613 nM	29.1 nM

Sequence	apparent Kd [1]	apparent Kd [2]	apparent Kd [3]	apparent Kd [4]
GACAUGGUCCAGAAGGGCUAUUUAUUUAAGUAUGAUUUAGAACAGCAUAGCAGGAUAUGGCUAACAUGAGGAUCACCCAUGUUC			20.1 nM	13.3 nM
GCCAUCGCAUGAGGAUAUGCUCGGGUUUCCCGAGCAGAAGGCAUGUCAAAAGACAUGAGGAUCACCCAUGUAGUUAAGAUGGCA			122 nM	8.11 nM
UCCGGAGUAGGAUAUACGGUGUAAUGACACGGCGUCGAUCAACAUGAGGAUCACCCAUGUAGAAGGACUGCGUC	14.4 nM	15.9 nM		
GUAAACGAUCAGGAUAUAUCAAAUAAUAGCUUGAUAGAAGGGAUCACAUGAGGAUCACCCAUGUGAUCUUCUUU	13.6 nM	14.8 nM		
UUACAGUGCGGGUAGGAUAUGUAGGGUGGUACAUGAGGAUCACCCAUGUAUCCACCCUUCUACCGGCAGAAGGGCCUGUCACUGC			17 nM	13.5 nM
UUGAACGUCGUAGGAUAUGUAGGAUAUUCCUACAUGAGGAUCACCCAUGUUGACAUGGAAGAAGGACAGAAGGACGAUGUCCAU			567 nM	7.77 nM
UGGUACUAGGGAGGAUAUGGGAAGAUACAUGAGGAUCACCCAUGUUUAAGAAUGCCGAGAGGCAACUAGAAGGCCCUAGUCCCU			317 nM	19.1 nM
CUGAGCUUAGGAUAUACGUGUUGAUCUGAUCUCGACCUAUUACAUGAGGAUCACCCAUGUAGAAGGGAGCCGGA	17.6 nM	19.3 nM		
GUUAAUUAGUGAGGAUAUACAGAAAUUAAAACUGUAGAAGGCACAUUCCUCAAGACAUGAGGAUCACCCAUGUGAUAAUAAGAU	35.2 nM	127 nM		
AGGCGAGUAGGAUAUGCGUUUUUACGGGAAAGCUGGAUGGUACAUGAGGAUCACCCAUGUAGAAGGGCUCUGAA	23.4 nM	21.8 nM		
CCAGUGUUAGGAUAUGAUACUAAUGGAUAGCAUUCCGCAGUUUAGAAGGGACAUGAGGAUCACCCAUGUACGGG	144 nM	139 nM		
CCUCUGUAAGGAUAUACGGAGACGGCUGGAAUCAGUGGAAAGUAGAAGGUACAUGAGGAUCACCCAUGUGAGAC	21.1 nM	66.2 nM		
GCUCUAUGCUAGAAGGCGUGAAACAUGAGGAUCACCCAUGUCAAAGAAGUGAGGAUAUAGCAUAGAGCAAAAGUGCGAAAGCAC			16.9 nM	7.32 nM
AAUUGACACGUAGGAUAUCGAUCUAAAUUAACUCGAGAAGGACGUACAUGAGGAUCACCCAUGUUUAAUGGAGUAGAUAUGUUG	121 nM	398 nM		
AGAGAUACGCUCGUCGGACACCGACAUGAGGAUCACCCAUGUAGAAGGCGAUGCGCAACUCGCAUUGAGGAUAUAUAAUGCAGC	6 nM	5.74 nM		
AAGCGAAAGCUAAAAUAUCUAUCAGAGGAUAUUUAUGAUACAUGAGGAUCACCCAUGUGGCACUGGGAGAAGGCUGAUAGAUAA			11.6 nM	6.15 nM
CCUGUUUGAUUCCUCUUAUACAUGAGGAUCACCCAUGUUAUCGAGGAUAUGCAUUAGAGUGUUUAGCAGAAGGCGAUGUAAUUG	6.12 nM	17.5 nM		
AUCAGCUCGUCAGGAUAUACGUCACUGCGUCAGCAGUGUGGUAAGAUCACAUGAGGAUCACCCAUGUAGAAGGGACGAGCUGAU	39.7 nM	696 nM		
GGACGUCACAUGAACAUGAGGAUCACCCAUGUGAAAACACAUGAGGAUAUGGAUCCUAAUUGGAUCCAGAAGGCAUGGACGUCC			476 nM	27.2 nM
CUCUAGUGAGGAUAUCAGUAGUAAAAAAAUAAAAUUACUACUGAGAAGGCACAUGAGGAUCACCCAUGUCUUUC	87.1 nM	46.5 nM		
AUUUAUGGCCAGAAGGACAUGAGGAUCACCCAUGUAGGAUAUGGACGAUUUUGCUCGGCGGUUCGUUUAGGAAUCACCGGUGGU			7.88 nM	6.38 nM
UGGUACUAGGGAGGAUAUGGAAAGAUACAUGAGGAUCACCCAUGUUUAAGAAUGCCGAGAGGCAACUAGAAGGCCCUAGUACCU			11.1 nM	5.29 nM
CCAGAUAUGUGAGGAUAUAGAGUGGAAUACACUCUAGAAGGUAUGUGAGAACAUGAGGAUCACCCAUGUCAUUGAUUAUCUGGA			24.7 nM	24.6 nM
GUUAGUUAAGGAUAUACAGGGAGCUGCGGCGUCUCGCCGCAACAUGAGGAUCACCCAUGUAGAAGGUGACCUUU	529 nM	406 nM		

— the EternaBench riboswitch data
